Shown are actives, neighbours in structure and some others; about 2.9% of the full set was active somewhere.
SIRT5 inh: blocks human SIRT5 desuccinylation of peptide. Q9NXA8. Purified SirT5, succinyl-peptide AMC, trypsin-coupled fluorescence. inhibition, % at 15 µM. hit rate 1.1% among 330,000. AID 652115; in the data active means inhibition above about 15%; inconclusive means no clear call, values can overlap the other calls
E-sel inducer: E-selectin induction on HUVECs; HUVEC E-selectin immunofluorescence imaging; normalized: neutral wells 0, TNF-alpha wells 100; AID 686992; P16581; activation, % at 7.58 µM; hit rate 0.37% among 260,000;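 active means mean E-selectin-positive cell signal at least 10% of the positive control, reached in at least 60% of replicates, without over 20% cell loss; inconclusive means no rule given, readout overlaps actives, possibly toxicity-flagged; inactive means the rest, including those meeting only one limit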
Target sequence (P16581 whole entry, looked up): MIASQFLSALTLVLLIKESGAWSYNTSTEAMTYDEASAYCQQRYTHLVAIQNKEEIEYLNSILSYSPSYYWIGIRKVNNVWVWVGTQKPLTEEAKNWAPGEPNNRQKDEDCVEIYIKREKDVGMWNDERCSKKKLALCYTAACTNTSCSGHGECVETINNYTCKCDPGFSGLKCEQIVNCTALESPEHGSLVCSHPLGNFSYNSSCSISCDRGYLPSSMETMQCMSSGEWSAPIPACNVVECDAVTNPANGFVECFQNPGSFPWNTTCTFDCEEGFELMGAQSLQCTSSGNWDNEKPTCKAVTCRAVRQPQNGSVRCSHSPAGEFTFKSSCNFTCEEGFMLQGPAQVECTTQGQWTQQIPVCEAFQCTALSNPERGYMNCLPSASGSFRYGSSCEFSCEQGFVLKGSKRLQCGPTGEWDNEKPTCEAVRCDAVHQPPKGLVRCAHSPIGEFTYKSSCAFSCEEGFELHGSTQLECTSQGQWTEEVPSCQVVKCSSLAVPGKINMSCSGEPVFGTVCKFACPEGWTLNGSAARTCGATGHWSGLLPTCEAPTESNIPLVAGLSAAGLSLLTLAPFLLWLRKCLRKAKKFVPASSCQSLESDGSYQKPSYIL
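material = human umbilical vein endothelial cells (HUVEC), E-selectin induction | quantity = 3,000 cells/well | medium = EGM-2 growth medium on 0.1% gelatin-coated wells | technique = immunofluorescence imaging | read-out basis = % PE-positive cells | control set = TNF-alpha positive control, DMSO neutral control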
DENV2 CPE: DENV2-induced cell death inhibition; DENV2-infected cells, cytopathic effect rescue, plate reader; hit rate 1.7% among 350,000; CPE inhibition, % at 9.99 µM; in the data active means CPE inhibition above about 20%, passing the limit was not always enough; inconclusive means no clear call, values can overlap the other calls; tested in BHK-21 cells
Numbers stand for hits; i = inactive; ? = inconclusive; nt = no result given.

SMILES	SIRT5 inh	E-sel inducer	DENV2 CPE
CCN1C(=O)NC(c2ccccc2)(c2ccccc2)C1=O	i	nt	i
O=C(N[C@@H]1CC[C@@H](CCNS(=O)(=O)c2ccccc2Cl)O[C@H]1CO)c1ccc(F)cc1	i	i	i
CC(=O)/C(C#N)=C1\NC(=O)C(Cc2ccc(C)c(Cl)c2)S1 (configuration not stated)	i	nt	87
COc1ccc(CN(C)C[C@@H]2Oc3c(NC(=O)c4cc(C)nn4C)cccc3C(=O)N([C@H](C)CO)C[C@H]2C)cc1	i	i	26.7
CC1CC1C(=O)OCC(=O)NC(=O)c1ccccc1 (configuration not stated)	i	nt	i
CCOc1ccc(C(=O)NNC(=O)c2cc(C)oc2C)cc1	i	i	i
Cc1ccc(NC(=O)CSCC(=O)Nc2ccc(S(=O)(=O)N3CCOCC3)cc2)cc1	i	i	i
CCCCOc1ccc(C(=O)NCC(=O)NCC2CCCO2)cc1 (configuration not stated)	i	i	i
CCOC(=O)N1CCC(NC(=O)CC2C(=O)NCCN2Cc2ccccc2F)CC1 (configuration not stated)	i	nt	i
CCOc1ccc(/C=N/NC(=O)c2ccccc2Cl)cc1CN1CC2CC(C1)c1cccc(=O)n1C2 (configuration not stated)	nt	nt	i
COc1cc(/C=N\NC(=O)c2c(C)nc3cc(C)ccn23)ccc1O	i	nt	i
CC(C)CC#Cc1ccc([C@H]2[C@H](CO)N3CCCCN(S(=O)(=O)Cc4ccccc4)C[C@@H]23)cc1	i	i	i
Cc1ccc(S(=O)(=O)Nc2ccc3c(c2)CC(=O)N([C@H](C)CO)C[C@H](C)[C@H](CN(C)Cc2ccc(Oc4ccccc4)cc2)O3)cc1	i	i	49.8
CN(C)c1ccc(C=c2c3cc([N+](=O)[O-])ccc3n3c2cc(-c2ccccc2)[n+]3C)cc1	i	218	?
CNC[C@@H]1Oc2ncc(-c3cccc(C(F)(F)F)c3)cc2C(=O)N([C@H](C)CO)C[C@@H]1C	i	i	i
Cc1nn(CC(=O)N(C)C)c(=O)c2ccccc12	19.4	nt	nt
Cc1ccc2c(c1)-n1c(nc3ccc(C)cc3c1=O)C(Cc1ccc(O)cc1)NC2=O (configuration not stated)	i	i	33
CC(C)OC(=O)N(C)C[C@H]1OCc2cn(nn2)CCCC(=O)N([C@@H](C)CO)C[C@@H]1C	i	i	i
CCC(C)NC(=O)/C=C/c1cccs1 (configuration not stated)	17	nt	i
Cc1noc(C)c1NC(=O)Nc1ccc2c(c1)C(=O)N([C@@H](C)CO)C[C@@H](C)[C@@H](CN(C)S(=O)(=O)c1cn(C)cn1)OCCCC[C@@H](C)O2	17.4	i	nt
CCOC(=O)[C@H]1[C@H]2COc3ccc(OC)cc3[C@H]2N2C(=O)CN(Cc3ccccc3)C(=O)[C@@]12C	i	i	i
C[C@H]1CN([C@@H](C)CO)C(=O)CCCn2nncc2CO[C@@H]1CN(C)C(=O)C1CC1	i	i	i
OC[C@@H]1[C@@H](c2ccc(-c3cccc(F)c3)cc2)[C@@H]2CN(Cc3cncnc3)CCCCN12	i	i	46.7
CCNC(=O)CCSc1nnc(-c2ccncc2)o1	20.2	i	i
COc1cc(CCc2ccccc2)c(C(=O)O)c(O)c1CC=C(C)C	nt	nt	i
SMILES	SIRT5 inh	E-sel inducer	DENV2 CPE
CC(=O)c1ccc(NC(=O)c2ccc(C)c(S(=O)(=O)N3CCOCC3)c2)cc1	i	nt	i
COc1ccc(S(=O)(=O)N(C)C[C@@H]2Oc3ccc(NC(=O)Nc4ccccc4)cc3C(=O)N([C@H](C)CO)C[C@H]2C)cc1	i	i	i
COc1ccc(C(O)c2nc(-c3cc(F)cc(F)c3)cs2)cc1 (configuration not stated)	nt	i	i
CCOC(=O)COc1cccc2c(=O)n(CC(=O)N3CCCc4ccccc43)ccc12	i	nt	i
COc1cc(/C=C/C(=O)OCC(=O)Nc2sc3c(c2C#N)CCC(C)C3)ccc1OCC#N (configuration not stated)	15.3	nt	i
C[C@H](CO)N1C[C@H](C)[C@H](CN(C)Cc2ccccc2)Oc2ccc(NS(=O)(=O)c3ccc(Cl)cc3)cc2CC1=O	i	i	27.7
O=C(C[C@@H]1CC[C@@H]2[C@H](COC[C@@H](O)CN2Cc2ccccc2)O1)NCc1ccccc1Cl	i	i	33
CN(CCC1CCOCC1)C(=O)CC1C(=O)NCCN1Cc1ccccc1F (configuration not stated)	i	i	i
CCCCC(CC)C(=O)Nc1cc(C(=O)NCc2ccc(C)cc2)ccc1N1CCC2(CC1)CC(c1ccccc1)=NO2 (configuration not stated)	nt	i	i
COC1OC2COC(c3ccccc3)OC2C(OC(=O)c2ccccc2)C1OC(=O)c1ccccc1 (configuration not stated)	i	i	i
CCOC(=O)/C(=N/Nc1ccc(OC)cc1)Sc1nnc(CCc2ccccc2)n1-c1ccccc1	22	nt	i
COc1ccc2cc3cc(C(=O)NCCCN4CCc5ccccc5C4)sc3nc2c1	18.7	i	i
Cc1cc(C(=O)Nc2cccc3c2O[C@H](CN(C)C)[C@H](C)CN([C@@H](C)CO)C3=O)n(C)n1	i	i	28.5
COc1ccc(CCN2CC(C(=O)NCCc3cccnc3)CCC2=O)cc1 (configuration not stated)	i	i	i
COc1cc2c(cc1OC)C(=S)NC1(CCCC1)C2	38	?	i
C=CCN=C1CC(C)(C)C(C(=O)OC)C(O)=C1C(=O)CCC (configuration not stated)	i	nt	i
CC(=O)c1ccc(NC(=S)Nc2cccc3ccccc23)cc1	i	nt	i
CCn1nc(C(=O)NCC2COc3ccccc3O2)c2ccccc2c1=O (configuration not stated)	i	i	i
Cc1noc(C)c1NC(=O)N(C)C[C@H]1Oc2c(NC(=O)C3CCCCC3)cccc2C(=O)N([C@H](C)CO)C[C@H]1C	i	i	i
O=C(O)c1ccc(-n2cccc2/C=C2/SC(=O)N(CC(=O)N3CCCC3)C2=O)cc1	19	i	i
O=C(Nc1cccc(S(=O)(=O)NCc2ccco2)c1)c1cccc(Cl)c1	i	199.6	?
COc1ccc(NC(=O)C2CCC(CNc3c(N4CCOCC4)c(=O)c3=O)CC2)cc1Cl (configuration not stated)	i	nt	i
Cn1ccnc1SC(C(=O)O)c1ccccc1 (configuration not stated)	102	nt	i
CCOC(=O)C1CCN(C(=O)c2c(-c3ccccc3)noc2C)CC1	i	i	i
CSc1ccc(S(=O)(=O)N2CCC(C(=O)Nc3ccccc3C(F)(F)F)CC2)cc1	i	i	i
SMILES	SIRT5 inh	E-sel inducer	DENV2 CPE
O=C(CCN1C(=O)/C(=C\c2ccccc2Cl)SC1=S)Nc1cccnc1	i	i	i
C[C@@H]1CN([C@@H](C)CO)C(=O)c2cc(NS(=O)(=O)c3ccccc3)ccc2O[C@@H]1CN(C)Cc1ccccc1	i	i	i
Cc1ccc(CN2C(=O)N/C(=C\c3cccn3-c3cccc(C(=O)O)c3)C2=O)cc1	i	nt	nt
CC(C)NC(=O)N(C)C[C@@H]1Oc2ccc(NC(=O)CCC(F)(F)F)cc2C(=O)N([C@@H](C)CO)C[C@@H]1C	i	i	i
CCCNC(=O)N[C@H]1CC[C@@H](CCn2cc(-c3cccc(F)c3)nn2)O[C@@H]1CO	i	i	i
CN(C)C(=O)COC(=O)c1cccc(S(=O)(=O)Nc2ccc(OCc3ccccc3)cc2)c1	i	i	?
CCOC(=O)C1CCCN(C(=O)c2ccc(OC)cc2OC)CC1 (configuration not stated)	i	nt	i
Cc1noc(C)c1C(=O)Nc1nc(-c2ccc(F)c(F)c2)cs1	i	i	i
C[C@@H](NC(=O)C[C@@H]1CC[C@H]2[C@@H](COc3ccc(NS(=O)(=O)c4ccc(Cl)cc4)cc3C(=O)N2C)O1)c1ccccc1	i	i	i
O=C(OC(C(=O)NCc1ccccc1)c1cccs1)c1ccccc1 (configuration not stated)	i	nt	i
COc1ccc(S(=O)(=O)Nc2ccc3c(c2)C(=O)N([C@@H](C)CO)C[C@@H](C)[C@@H](CN(C)S(=O)(=O)c2ccccc2)OCCCC[C@@H](C)O3)cc1	19.7	i	i

Bioassay records: PubChem BioAssay, Broad Institute
